Results as given in PMC4641816 (Journal of biomolecular screening, 2014).
Read-outs that look alike come from different tables or passages of the source.

Tests used:
[1] = target: recombinant CTSL1 (Fasciola hepatica, UniProt Q7JNQ9); test: Cathepsin L1; format: biochemical
[2] = target: PfM18AAP extracts (soluble freeze-thaw extracts of parasites) (Plasmodium falciparum, UniProt Q8I2J3); test: Malaria cell lysate assay; format: biochemical; settings: at ≤5μM
In short: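 Human erythrocytes infected in vitro were washed in PBS and parasites released with saponin. Three freeze-thaw cycles followed and supernatant extracts were kept. Extracts were incubated with test compound plus CoCl2 and aminoacyl-NHMec substrate (given as both H-Glu- and H-Asp-NHMec). Decreased fluorescence from substrate cleavage was taken as inhibition. Vehicle and background controls were included.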

[3] = tested on: P. falciparum infected red blood cells; test: Parasite growth assay; format: cell-based, Plasmodium falciparum; settings: 10 μM test concentration
In short: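 Asexual erythrocytic-stage P. falciparum in infected RBCs was incubated with test compound at 10 µM in hypoxanthine-free medium, then 3H-hypoxanthine was added. 3H incorporation was measured after 48 h; reduced incorporation was scored as inhibition. Each plate held vehicle and uninfected-RBC background controls (DMSO ≤1%).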

[4] = target: T1, purified recombinant PfM18AAP (Plasmodium falciparum, UniProt Q8I2J3); test: Ki determination and mode of inhibition; format: biochemical; settings: for mode of inhibition of PfM18AAP: comparison of fits, Lineweaver-Burk plots
T1 sequence (Q8I2J3 1-570): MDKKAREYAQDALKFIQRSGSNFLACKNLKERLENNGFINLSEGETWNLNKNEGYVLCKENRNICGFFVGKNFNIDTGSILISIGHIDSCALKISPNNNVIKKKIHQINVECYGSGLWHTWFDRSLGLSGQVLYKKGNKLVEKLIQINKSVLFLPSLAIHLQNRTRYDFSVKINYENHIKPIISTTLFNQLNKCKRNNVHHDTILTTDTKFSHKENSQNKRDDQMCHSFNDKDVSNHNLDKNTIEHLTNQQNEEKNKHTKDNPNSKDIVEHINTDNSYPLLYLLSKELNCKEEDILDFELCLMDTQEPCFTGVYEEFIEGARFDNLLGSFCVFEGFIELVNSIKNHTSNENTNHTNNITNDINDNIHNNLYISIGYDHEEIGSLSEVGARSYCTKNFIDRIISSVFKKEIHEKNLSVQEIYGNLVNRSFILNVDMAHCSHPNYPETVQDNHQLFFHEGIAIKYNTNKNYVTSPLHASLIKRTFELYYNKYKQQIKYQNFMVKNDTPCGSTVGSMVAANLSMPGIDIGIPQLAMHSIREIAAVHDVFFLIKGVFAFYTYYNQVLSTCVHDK

[5] = previous primary screens at SRIMSC; ref PubChem AIDs 1859, 1931, 651959; cited from earlier work
[6] = tested on: mammalian cytotoxicity; settings: previous primary screens, where tested; ref PubChem AIDs 1486, 1825; cited from earlier work
[7] = tested on: bacterial viability; settings: previous primary screens, where tested; ref PubChem AIDs 449731, 651606; cited from earlier work
[8] = tested on: serotonin receptor; settings: previous primary screens; ref PubChem AIDs 612 and 504916; cited from earlier work
[9] = tested on: PfM18AAP; settings: cited from earlier work

Row | Compound | mode of inhibition of PfM18AAP [4] | activity in similarly formatted enzymatic inhibition assays [5] | activity in mammalian cytotoxicity screens [6] | activity in bacterial viability screens [7] | activity in cell-based screens at SRIMSC (serotonin receptor screens) [8] | effect of metal ion on PfM18AAP activity [9] | other results
1 | CN1CCc2cccc3c2[C@@H]1Cc1ccc(O)c(O)c1-3.Cl.O [CID 6852389, (S)-(+)-Apomorphine hydrochloride hydrate] | non-competitive | devoid of activity | inactive | inactive | inactive in all cell-based screens tested at the SRIMSC, except for two serotonin receptor screens | – | IC50 ([1]; read-out: IC50 in CTSL1 titration experiments, 10 point titration, triplicate): > 59.6 µM; efficacy in P. falciparum lysate assay [2]: 84%; inhibition in 3H hypoxanthine incorporation assay [3]: 87%; Ki ([4]; read-out: Ki (non-linear regression), powder samples, substrate Glu-NHMec): 3.39 ± 0.36 µM
2 | Oc1ccc(CCNc2c3ccccc3nc3ccccc23)cc1O [CID 23724194, 4-[2-(acridin-9-ylamino)ethyl]benzene-1,2-diol] | non-competitive | devoid of activity | inactive | inactive | inactive in all cell-based screens tested at the SRIMSC, except for two serotonin receptor screens | – | IC50 [1]: > 59.6 µM; Ki [4]: 1.35 ± 0.15 µM
3 | C[C@H](NC(=O)[C@H](Cc1ccccc1)NC(=O)OCc1ccccc1)C(=O)C=[N+]=[N-] [Z-Phe-Ala diazomethylketone, Z-Phe-Ala-diazomethylketone, reference compound] | – | – | – | – | – | – | IC50 ([1]; read-out: IC50 of positive control in CTSL1 HTS assay, average, N=22 plates): 0.0155 µM
4 | [Cl-].[Cl-].[Zn+2] [Zn(II), ZnCl2, reference compound] | – | – | – | – | – | – | concentration at which PfM18AAP is inhibited [9]: > 1 mM
5 | [Cl-].[Cl-].[Co+2] [cobalt] | – | – | – | – | – | enhanced | –
6 | [Mn+2] [manganese] | – | – | – | – | – | enhanced | –
